Data as given in the EternaBench riboswitch data.

Test system: MS2 coat protein
Test: apparent Kd, MS2 coat protein; higher = weaker binding; RNA-MaP array; FMN 200 µM where present
How it was run: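 The apparent Kd is reported as the median of filtered per-cluster binding-curve fits. To get these curves, designs transcribed by stalled E. coli RNA polymerase on Illumina sequencing-chip clusters were titrated with SNAP-549-labelled MS2 coat protein from 0.7 or 1.5 nM, doubling to 3 µM. Titrations were run without and then with constant ligand in 100 mM Tris-HCl pH 7.5, 80 mM KCl, 4 mM MgCl2, BSA, DTT, yeast tRNA and Tween-20, and green signal was normalised to red-channel RNA signal and control-cluster median Fmax.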

[1] = designed as: OFF switch for flavin mononucleotide, no ligand
[2] = ligand present: flavin mononucleotide, designed as: OFF switch for flavin mononucleotide
[3] = designed as: ON switch for flavin mononucleotide, no ligand
[4] = ligand present: flavin mononucleotide, designed as: ON switch for flavin mononucleotide

| Sequence | apparent Kd [1] | apparent Kd [2] | apparent Kd [3] | apparent Kd [4] |
| --- | --- | --- | --- | --- |
| AACUCGUCAGGAUAUGCGCGCAGAUAAUACGCUUCGCAAUUGCAGAAGGGACAUGAGGAUCACCCAUGUAAAUA | 29.8 nM | 32 nM | – | – |
| AACUGAGCCCAAGGAUAUCCUCACUUCCACUACAUGAGGAUCACCCAUGUCAGAUCGUCUGUGUAGGAGAAGGUGGUGUACAUG | – | – | 330 nM | 623 nM |
| AAGAAACAUGAGGAUCACCCAUGUCAGGAUAUCUCGAAAAGCAUAGAAAUAUGCGAAGAGAGAAGGGACAAGAA | 65 nM | 57 nM | – | – |
| AAGAAGACAGGAUAUACAUGAAAGAAAGAAAAGAAAAGAAAACAUGAGGAUCACCCAUGUAGAAGGGUCAAGAA | 46.5 nM | 59.2 nM | – | – |
| AAGAAGUCAGGAUAUCCAGCUCGUCACUUGCGUGAUGAGUUGGAGAAGGGACAUGAGGAUCACCCAUGUAAAGU | 56.9 nM | 55.5 nM | – | – |
| AAGAAGUCAGGAUAUGCAUGGCGGGACUUGCGUCGUGGCGUGCAGAAGGGACAUGAGGAUCACCCAUGUGGAGC | 107 nM | 161 nM | – | – |
| AAGAAGUGAGGAUAUCGAAGACAGACGAAAAGUCUGUCAAACGAGAAGGCACAUGAGGAUCACCCAUGUAAGAA | 25.9 nM | 35.2 nM | – | – |
| AAGAGACAUCAGAAGGGAGCCCGAAAGCGCAGCUCAGGAUAUGAGAUCUUAUGUAGUACGACAUGAGGAUCACCCAUGUCCGCG | – | – | 74.3 nM | 10.2 nM |
| AAGAUACAUGAGGAUCACCCAUGUCGAGAGAGACGAGGAUAUCUGAAUCGAUUAGAUUACGGAGAAGGCGUGAAAA | – | – | 31.5 nM | 25.6 nM |
| AAGAUGCGGAUAGGAUAUGGAAAGAAGGAAAGACCAGAAGGAUUGGUCAUAUAACAUGAGGAUCACCCAUGUAUAUGUUGUGAA | 17.8 nM | 17.7 nM | – | – |
| AAGCACAGAGGAUAUACAAUCCUCAGUGGGUCUGGCGAGCCACAUGAGGAUCACCCAUGUAGAAGGCUGGGCUC | 11.8 nM | 14.6 nM | – | – |
| AAGCAGUGUAAAUAAACUCAAAUACAUGAGGAUCACCCAUGUAAGGAUAUGCAGUGGAAUACACUGCAGAAGGUACAUCACUGC | 15.1 nM | 22.6 nM | – | – |
| AAGCGAAAGCUAAAAUAUCUAUCAGAGGAUAUUUAUGAUACAUGAGGAUCACCCAUGUAGCGCUGGGAGAAGGCUGAUAGAUAA | – | – | 6.44 nM | 4.98 nM |
| AAGCGAGGGACAGGAUAUGCGGCGAAACUCGCCGCAGAAGGGUCGACAUGAGGAUCACCCAUGUCCUUACGCUCCACGUAGUGG | – | – | 107 nM | 455 nM |
| AAGCUGGUAGGAUAUGCUAGGGCGACUAAUGCGCCGAUAGUACAUGAGGAUCACCCAUGUAGAAGGGCCAGAAA | 24.3 nM | 18.4 nM | – | – |
| AAGCUGUGAGGAUAUACAUGAGGAUCACCCAUGUUAAGGAAGUCUUGGUUAAUUUGGAGUAGAAGGCGCUUAUU | 30.9 nM | 25.5 nM | – | – |
| AAGGAUAGAGGAUAUACAUAGAUACAGAUUCAUGUAGAACUACAUGAGGAUCACCCAUGUAGAAGGCUAUCCUA | 32.9 nM | 239 nM | – | – |
| AAGGUACAUGAGGAUCACCCAUGUGGGUCGAACGCAGGAUAUCGCCGUUGGCCCUGGCGGCGAGAAGGGUGCCGAA | – | – | 189 nM | 175 nM |
| AAGUAACAUGAGGAUCACCCAUGUGAGGUGAGCGUAGGAUAUCGAGGAGGAAGGGUGGAGCGAGAAGGACGAGAGG | – | – | 362 nM | 360 nM |

| Sequence | apparent Kd [1] | apparent Kd [2] | apparent Kd [3] | apparent Kd [4] |
| --- | --- | --- | --- | --- |
| AAGUAGAUCCGAGGAUAUACAAUCCGGAAACGGUACAUGAGGAUCACCCAUGUAGAAGGCGGAUCUACAGGUACUAAAGUACCA | 6.5 nM | 8.32 nM | – | – |
| AAGUAGAUCCGAGGAUAUACAUAGUGGAAUCGCUACAUGAGGAUCACCCAUGUAGAAGGCGGAUCUACAGGUACUAAAGUACCA | 14 nM | 112 nM | – | – |
| AAGUAGGCAGGAUAUACAUGAGGAUCACCCAUGUGCCUAUACAAGGUAAUCUUGGGAGGUAGAAGGGCCUACAA | 33.9 nM | 166 nM | – | – |
| AAGUAGGGAGGAUAUACAUAGAUACAGAUUCAUGUAGAACUACAUGAGGAUCACCCAUGUAGAAGGCCCUAAUA | 31.6 nM | 193 nM | – | – |
| AAGUAGGGAGGAUAUACAUAGAUACAGAUUCAUGUGGAACUACAUGAGGAUCACCCAUGUAGAAGGCCCUAAUA | 27.2 nM | 102 nM | – | – |
| AAGUCAGCAGGAUAUGCGAUGUUGUGCUAGAUAGCGGGACCACAUGAGGAUCACCCAUGUAGAAGGGCUGGCUA | 34 nM | 22.5 nM | – | – |
| AAGUCGCGGUCAGGAUAUCAGAAACAAAUUGACUGAGAAGGGAUGGCACAUGAGGAUCACCCAUGUCGUCGUCGCAGUGGGUGA | 116 nM | 155 nM | – | – |
| AAGUCUGGACGAGGAUAUCAGCUGUAUCUGGCGUCAACAUGAGGAUCACCCAUGUUGCUAUAGGGUGAGAAGGCGUUUGGGCAA | – | – | 84.9 nM | 19.9 nM |
| AAGUCUGGACGAGGAUAUCAGUUGUAUCUGGCGUCAACAUGAGGAUCACCCAUGUUGCAAUAGGGUGAGAAGGCGUUUGGGCAA | – | – | 41.6 nM | 19.1 nM |
| AAGUGUGCCUAGGAUAUGUUCGGCCAAGGUCAUACAGAAGGAGGCACAUGAGGAUCACCCAUGUAGUGUCCUAC | 73.2 nM | 43.1 nM | – | – |
| AAGUGUGGAUGAGGAUAUCAGCUGUAACUGACGUCGACAUGAGGAUCACCCAUGUUGCUAAAGGGUGAGAAGGCAUUUGCGCAA | – | – | 481 nM | 53.8 nM |
| AAUAAACAUGAGGAUCACCCAUGUAAGGAUAUGCGAACAAUAAGAAGACAAUAAUAAAGCAGAAGGUACAAGAG | 78.1 nM | 96.2 nM | – | – |
| AAUAAACAUGAGGAUCACCCAUGUAAUAUAAAUGGAGGAUAUGCAAUUAUUAAUUAUUAAGUAGAAGGUCGAAUAA | – | – | 73.9 nM | 73.6 nM |
| AAUAAACUCACAGGAUAUAGCAGAGGUCGCGUGUACUUACAGGCGACGAGGCUAGAAGGGUGACCACAUGAGGAUCACCCAUGU | – | – | 1010 nM | 113 nM |
| AAUAAACUCACAGGAUAUAGCAGAGGUCGCGUGUACUUACAGGCGACGAUGCUAGAAGGGUGACCACAUGAGGAUCACCCAUGU | – | – | 961 nM | 153 nM |
| AAUAAACUCACAGGAUAUAGCAUAGGUCGCGUGAACUUACAGACGACUAUGCUAGAAGGGUGACCACAUGAGGAUCACCCAUGU | – | – | 880 nM | 186 nM |
| AAUAAAUAGGAGGAUAUCGUAUCGGAAACGAUACGAGAAGGUCUAACAUGAGGAUCACCCAUGUUCCUCAAUAA | 33.1 nM | 95.8 nM | – | – |
| AAUAACAGAGGAUAUACUGUUUUAUGUGUUUAUUGUUUUAAACAUGAGGAUCACCCAUGUAGAAGGCUGAAUGA | 43.8 nM | 41.9 nM | – | – |
| AAUAAGGGAGGAUAUGCGGAACGGUUUGUUCUCAGUGAGGCACAUGAGGAUCACCCAUGUAGAAGGCCCGGCAA | 13.8 nM | 93.1 nM | – | – |

| Sequence | apparent Kd [1] | apparent Kd [2] | apparent Kd [3] | apparent Kd [4] |
| --- | --- | --- | --- | --- |
| AAUAAGUGAGGAUAUACGAAAUAAAUAAAUAAAUAAAUAAAGUAGAAGGCACAUGAGGAUCACCCAUGUAAUAA | 34.6 nM | 29 nM | – | – |
| AAUAAUAAGGAGGAUAUCGUAUCGGAAACGAUACGAGAAGGCUUAACAUGAGGAUCACCCAUGUUCCUCAAUAA | 31 nM | 74.8 nM | – | – |
| AAUAAUAAGGAGGAUAUCGUAUCGGAAACGAUACGAGAAGGUCUAACAUGAGGAUCACCCAUGUUCCUCAAUAA | 40.8 nM | 54.6 nM | – | – |
| AAUAGGCGAGGAUAUACAUGAGGAUCACCCAUGUAAGUAAGCCUGGCUGAAACUAAAUGUAGAAGGCGCAAUAA | 14.3 nM | 43.1 nM | – | – |
| AAUAUAAAAGAGCUGGAUAACUCGACAUGAGGAUCACCCAUGUAGGAUAUCAGCACGAUAAGUGCUGAGAAGGACAACCAGCUC | 14.7 nM | 16.2 nM | – | – |
| AAUAUAAGAGCUGGACUCAAAAGAACAUGAGGAUCACCCAUGUAGGAUAUCAGCACGAUAAGUGCUGAGAAGGACAACCAGCUC | 14.4 nM | 15.2 nM | – | – |
| AAUAUAAGAGCUGGUACUCAAAGAACAUGAGGAUCACCCAUGUAGGAUAUCAGCACGAUAAGUGCUGAGAAGGACAUCCAGCUC | 15.8 nM | 15.9 nM | – | – |
| AAUAUAAUAAGAGCUGGAAAUAAAACAUGAGGAUCACCCAUGUAGGAUAUCAGCACGAUAAGUGCUGAGAAGGACAACCAGCUC | 14 nM | 15.1 nM | – | – |
| AAUAUAGAGCUGGUCUCAAAAUAAACAUGAGGAUCACCCAUGUAGGAUAUCAGCACGAUAAGUGCUGAGAAGGACAUCCAGCUC | 16.3 nM | 18.4 nM | – | – |
| AAUAUGAGCUGGAAUAAAACCUGAACAUGAGGAUCACCCAUGUAGGAUAUCAGCACGAUAAGUGCUGAGAAGGACAACCAGCUC | 14 nM | 14.6 nM | – | – |
| AAUAUGAGCUGGAAUAAACUCAAAACAUGAGGAUCACCCAUGUAGGAUAUCAGCACGAUAAGUGCUGAGAAGGACAACCAGCUC | 13.8 nM | 15.5 nM | – | – |
| AAUAUGAGCUGGUUUAAAACCUAAACAUGAGGAUCACCCAUGUAGGAUAUCAGCACGAUAAGUGCUGAGAAGGACAUCCAGCUC | 15 nM | 14.7 nM | – | – |
| AAUAUGUUGCAGAAGGCUAUAUUUUUUUAGUACCUCAUGACAUGAGGAUCACCCAUGUUUUUGUUGGAGGAUAUGCAAUAUAUU | 8.07 nM | 7.56 nM | – | – |
| AAUAUGUUGCAGAAGGUUAUAUUUUUUUAGUACCUCAUGACAUGAGGAUCACCCAUGUUUUUGUUGAAGGAUAUGCAAUAUAUU | 17.1 nM | 14.3 nM | – | – |
| AAUCAACGAAUACCAGGGCAUUAAUGAGAAGGCCAAUCACAUGAGGAUCACCCAUGUACGAGAGUGGAGGAUAUCAGUGGGCCG | – | – | 111 nM | 11.3 nM |
| AAUCCACAUGAGGAUCACCCAUGUCAGGAUAUCGCGCGCGCGUUUUCGGUCUCGCGCGCGAGAAGGGACGGCUG | 24 nM | 48.2 nM | – | – |
| AAUGAGCAGUAGAAGGCAUGUCUACGGACAUGAGGAUCACCCAUGUUGUGAAUCCGAAAGGAGCAUGAGGAUAUACUGCUCUAA | – | – | 70.7 nM | 14.7 nM |
| AAUGGGCAGCAGAAGGCAUGUCAUAAGACAUGAGGAUCACCCAUGUAGUUAAGGCGAAAGCCGCAUGAGGAUAUGCUGCCCUAA | – | – | 66 nM | 6.71 nM |
